# Results as given in ChEMBL document CHEMBL4311940, “Design, Synthesis, and Biological Evaluation of 4-Methyl Quinazoline Derivatives as Anticancer Agents Simultaneously Targeting Phosphoinositide 3-Kinases and Histone Deacetylases” (J Med Chem, 2019).
# Activity calls are given as the source filed them. The rule behind the calls is not given here.
# Assays:
# [1] = Drug level in BALB/c mouse plasma xenografted with human HGC27 cells at 100 mg/kg, po measured 0.5 hrs post last dose; format: ADME, organism-based
# Procedure, shortened: (§1)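 HGC-27 xenografted nude mice dosed po (0.5% cmc/Tween 80) or ip (saline); at end of treatment, 0.5 h after final dose, plasma and tumor tissue collected and compound concentration measured (ng/mL plasma, ng/g tumor).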
# [2] = Drug level in BALB/c mouse plasma xenografted with human HGC27 cells at 200 mg/kg, po measured 0.5 hrs post last dose; format: ADME, organism-based; procedure, shortened: as §1
# Mus musculus = assay: In vivo inhibition of PI3K/HDAC in tumor of human HGC27 cells xenografted in athymic nude BALB/c mouse assessed as reduction in phosphorylated Ki67 expression by DAB staining based immunohistochemistry method; format: functional, organism-based
# Procedure, shortened: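 HGC-27 xenograft tumors from treated and vehicle mice immunostained for Ki67, Ac-H3 and p-AKT(S473) (200×); integrated optical density analysed; mean ± SEM, n = 5−7, one-way ANOVA versus vehicle.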
# HCT-116 [3] = assay: Induction of cell cycle arrest in human HCT116 cells assessed as accumulation at G1 phase at 100 to 500 nM after 24 hrs by propidium iodide/RNase staining-based FACS analysis; format: functional
# Procedure, shortened: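 HCT116 cells cultured overnight in 6-well plates, exposed to compound at various concentrations for 24 h; FxCycle PI/RNase staining and flow cytometry for cell cycle phase distribution.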
# Homo sapiens [4] = species on record: Homo sapiens; assay: Inhibition of PI3K in human HCT116 cells assessed as reduction in AKT phosphorylation at S473 residue at 0.5 to 5 uM after 16 hrs by Western blot analysis; format: cell-based
# Procedure, shortened: (§2)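 Immunoblot of HCT116 lysates (RIPA). 40 μg protein per lane on 10−12% SDS-PAGE, transferred to nitrocellulose, blocked 0.5 h in 5% milk/TBST. Primary antibodies 1:1000 overnight at 4 °C, secondary 1:1000 for 1 h, bands visualized by enhanced ECL.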
# HCT-116 [5] = assay: Antiproliferative activity against human HCT116 cells after 96 hrs by MTT assay; format: functional, cell-based; conditions: HCT-116, 96 h
# THP-1 = assay: Antiproliferative activity against human THP1 cells after 96 hrs by MTT assay; format: functional, cell-based; conditions: THP-1, 96 h
# [6] = Drug level in tumor of human HCT116 cells xenografted in athymic nude BALB/c mouse at 150 mpk, po by LC/MS/MS analysis; format: ADME, organism-based, Neoplasm; conditions: in vivo, 150 mg/kg
# Procedure, shortened: (§3)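 HCT116 xenografted nude mice given daily oral doses; tumor tissue sampled 1 h after final dose and compound level measured (ng/g).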
# HGC-27 = assay: Antitumor activity against human HGC27 cells xenografted in athymic nude BALB/c mouse assessed as tumor growth inhibition at 200 mpk, po measured 2 times every week; format: functional; conditions: HGC-27, po, read-out: TGI
# Procedure, shortened: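 HGC-27 xenograft: 2 × 10^6 cells in 0.2 mL saline s.c. right flank of female BALB/c-nu/nu mice (6–8 weeks); randomized at 100–200 mm3. Oral dosing in 0.5% cmc with Tween 80, intraperitoneal in saline; vehicle given orally daily.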
# [7] = Toxicity in ip dosed ICR mouse assessed as maximum tolerated dose; format: organism-based; conditions: in vivo
# Procedure, shortened: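 Male ICR mice, 6−8 weeks old, given one dose; vehicle 0.5% cmc with Tween 80 for oral dosing, saline for intraperitoneal dosing. Clinical signs observed and body weights recorded for 7 consecutive days after dosing to set the maximum tolerated dose.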
# [8] = Drug level in tumor of human HCT116 cells xenografted in athymic nude BALB/c mouse at 100 mpk, po by LC/MS/MS analysis; format: ADME, organism-based, Neoplasm; conditions: in vivo, 100 mg/kg; procedure, shortened: as §3
# HCT-116 [9] = assay: Antitumor activity against human HCT116 cells xenografted in athymic nude BALB/c mouse assessed as tumor growth inhibition at 150 mpk, po measured 2 times every week relative to control; format: functional; conditions: HCT-116, po, read-out: TGI
# Procedure, shortened: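 Female BALB/c-nu/nu mice, 6–8 weeks, given 2 × 10^6 HCT116 cells in 0.2 mL saline s.c. right flank; randomized at 100–200 mm3. Daily oral dosing in 0.5% cmc with Tween 80; vehicle controls.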
# SW1990 = assay: Antiproliferative activity against human SW1990 cells after 96 hrs by MTT assay; format: functional, cell-based; conditions: SW1990, 96 h
# [10] = Drug level in tumor of human HGC27 cells xenografted in BALB/c mouse at 200 mg/kg, po measured 0.5 hrs post last dose; format: ADME, organism-based, Neoplasm; conditions: read-out: Drug uptake; procedure, shortened: as §1
# Homo sapiens [11] = species on record: Homo sapiens; assay: Selectivity ratio, ratio of IC50 for recombinant human PI3Kalpha to recombinant human His-tagged PIK3CD/PIK3R1 expressed in baculovirus expression system
# Homo sapiens [12] = species on record: Homo sapiens; assay: Selectivity ratio, ratio of IC50 for recombinant human N-terminal FLAG-tagged mTOR (1362 to end amino acids) to IC50 for recombinant human His-tagged PIK3CD/PIK3R1 expressed in baculovirus expression system
# [13] = target: Protein deacetylase HDAC6 (Homo sapiens, UniProt Q9UBN7); assay: Inhibition of HDAC6 (unknown origin) using Ac-peptide as substrate preincubated for 15 mins followed by substrate addition and measured after 1 hr
# Sequence of Protein deacetylase HDAC6 (Q9UBN7 whole entry): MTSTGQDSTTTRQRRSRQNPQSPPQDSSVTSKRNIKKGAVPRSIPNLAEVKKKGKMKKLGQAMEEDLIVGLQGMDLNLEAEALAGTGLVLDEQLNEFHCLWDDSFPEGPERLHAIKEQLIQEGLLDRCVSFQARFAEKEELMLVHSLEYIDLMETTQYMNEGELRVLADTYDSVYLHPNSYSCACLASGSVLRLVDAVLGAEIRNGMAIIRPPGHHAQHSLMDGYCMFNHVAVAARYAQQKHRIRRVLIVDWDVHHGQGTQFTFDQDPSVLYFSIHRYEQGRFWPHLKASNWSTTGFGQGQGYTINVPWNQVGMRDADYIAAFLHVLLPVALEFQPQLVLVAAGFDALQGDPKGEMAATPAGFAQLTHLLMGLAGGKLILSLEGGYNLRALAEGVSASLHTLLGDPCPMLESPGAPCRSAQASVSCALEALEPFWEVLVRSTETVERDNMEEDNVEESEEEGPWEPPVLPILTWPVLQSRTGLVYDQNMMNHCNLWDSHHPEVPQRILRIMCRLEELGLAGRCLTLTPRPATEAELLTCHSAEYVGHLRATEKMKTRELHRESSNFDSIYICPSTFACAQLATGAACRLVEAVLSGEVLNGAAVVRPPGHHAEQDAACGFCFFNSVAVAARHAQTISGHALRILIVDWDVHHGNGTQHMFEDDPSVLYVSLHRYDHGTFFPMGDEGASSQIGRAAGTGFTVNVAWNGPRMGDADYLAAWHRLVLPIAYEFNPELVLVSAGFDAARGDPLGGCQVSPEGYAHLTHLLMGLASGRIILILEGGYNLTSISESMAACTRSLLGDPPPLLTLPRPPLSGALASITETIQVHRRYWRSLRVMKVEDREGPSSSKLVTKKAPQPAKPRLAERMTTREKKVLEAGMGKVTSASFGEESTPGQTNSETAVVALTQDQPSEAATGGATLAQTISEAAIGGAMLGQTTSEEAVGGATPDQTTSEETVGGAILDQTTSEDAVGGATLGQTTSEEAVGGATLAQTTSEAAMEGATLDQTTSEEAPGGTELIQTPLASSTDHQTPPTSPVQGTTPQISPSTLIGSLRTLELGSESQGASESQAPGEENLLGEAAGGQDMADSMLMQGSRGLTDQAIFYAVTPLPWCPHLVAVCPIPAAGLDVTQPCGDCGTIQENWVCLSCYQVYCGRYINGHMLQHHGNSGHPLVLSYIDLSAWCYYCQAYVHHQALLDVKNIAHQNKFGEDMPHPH
# Homo sapiens [14] = species on record: Homo sapiens; assay: Inhibition of HDAC/PI3K in human HCT116 cells assessed as increase in cleaved PARP level at 0.02 to 0.5 uM after 16 hrs by Western blot analysis; format: cell-based; procedure, shortened: as §2
# Homo sapiens [15] = species on record: Homo sapiens; assay: Inhibition of HDAC/PI3K in human HCT116 cells assessed as increase in cleaved caspase-3 level at 0.02 to 0.5 uM after 16 hrs by Western blot analysis; format: cell-based; procedure, shortened: as §2
# [16] = target: PI3-kinase p110-delta/p85-alpha (Homo sapiens, UniProt O00329); assay: Inhibition of recombinant human His-tagged PIK3CD/PIK3R1 expressed in baculovirus expression system using PIP2 as substrate incubated for 1 hr by ADP-glo assay
# Sequence of PI3-kinase p110-delta/p85-alpha (P27986 whole entry): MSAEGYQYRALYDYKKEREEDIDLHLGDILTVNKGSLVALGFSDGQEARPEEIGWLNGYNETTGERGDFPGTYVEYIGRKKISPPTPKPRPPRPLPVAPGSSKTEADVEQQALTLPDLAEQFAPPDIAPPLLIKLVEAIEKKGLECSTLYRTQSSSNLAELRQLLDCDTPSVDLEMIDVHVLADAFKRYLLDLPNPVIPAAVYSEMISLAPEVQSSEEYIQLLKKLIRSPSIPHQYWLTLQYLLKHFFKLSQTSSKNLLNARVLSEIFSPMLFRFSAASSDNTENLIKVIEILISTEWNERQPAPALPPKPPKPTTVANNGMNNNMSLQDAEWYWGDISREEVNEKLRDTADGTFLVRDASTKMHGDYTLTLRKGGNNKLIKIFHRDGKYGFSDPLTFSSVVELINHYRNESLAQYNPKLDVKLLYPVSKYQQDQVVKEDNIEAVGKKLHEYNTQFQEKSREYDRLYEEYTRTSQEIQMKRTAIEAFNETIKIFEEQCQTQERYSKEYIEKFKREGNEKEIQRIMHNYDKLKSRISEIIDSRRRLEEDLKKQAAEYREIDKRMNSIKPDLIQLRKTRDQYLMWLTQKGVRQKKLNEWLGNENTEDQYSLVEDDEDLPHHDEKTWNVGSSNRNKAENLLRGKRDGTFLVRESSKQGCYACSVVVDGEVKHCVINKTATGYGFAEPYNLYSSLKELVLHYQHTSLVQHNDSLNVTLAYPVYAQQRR
# Sequence of PI3-kinase p110-delta/p85-alpha (O00329 whole entry): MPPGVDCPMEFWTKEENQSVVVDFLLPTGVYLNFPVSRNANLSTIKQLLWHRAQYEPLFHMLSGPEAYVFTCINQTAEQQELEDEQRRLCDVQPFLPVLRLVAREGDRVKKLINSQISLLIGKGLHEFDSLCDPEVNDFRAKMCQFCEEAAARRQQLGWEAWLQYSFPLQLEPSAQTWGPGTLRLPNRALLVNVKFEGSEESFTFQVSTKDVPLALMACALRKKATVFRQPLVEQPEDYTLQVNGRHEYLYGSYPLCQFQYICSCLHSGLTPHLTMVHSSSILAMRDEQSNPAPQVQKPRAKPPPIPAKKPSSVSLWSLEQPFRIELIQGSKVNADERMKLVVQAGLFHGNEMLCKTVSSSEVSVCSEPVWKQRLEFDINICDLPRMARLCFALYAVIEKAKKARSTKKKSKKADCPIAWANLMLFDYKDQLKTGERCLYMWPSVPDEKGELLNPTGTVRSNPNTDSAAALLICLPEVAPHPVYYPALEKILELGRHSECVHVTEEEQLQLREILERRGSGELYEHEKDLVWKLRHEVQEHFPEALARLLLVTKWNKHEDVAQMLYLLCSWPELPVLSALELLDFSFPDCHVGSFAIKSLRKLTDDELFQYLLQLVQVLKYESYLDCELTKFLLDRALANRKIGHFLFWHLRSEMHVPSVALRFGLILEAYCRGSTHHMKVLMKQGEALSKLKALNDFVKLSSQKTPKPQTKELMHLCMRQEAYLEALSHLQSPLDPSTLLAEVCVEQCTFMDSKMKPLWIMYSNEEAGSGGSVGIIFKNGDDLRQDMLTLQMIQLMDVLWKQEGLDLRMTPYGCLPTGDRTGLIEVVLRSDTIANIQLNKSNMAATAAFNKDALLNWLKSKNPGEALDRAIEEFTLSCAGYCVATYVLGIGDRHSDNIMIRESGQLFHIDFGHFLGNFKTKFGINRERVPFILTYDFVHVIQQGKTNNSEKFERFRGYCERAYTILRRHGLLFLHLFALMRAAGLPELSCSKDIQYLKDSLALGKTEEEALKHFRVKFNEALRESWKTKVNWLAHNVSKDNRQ
# Homo sapiens [17] = species on record: Homo sapiens; assay: Selectivity ratio, ratio of IC50 for recombinant human His-tagged PIK3CG expressed in baculovirus expression system to recombinant human His-tagged PIK3CD/PIK3R1 expressed in baculovirus expression system
# [18] = Selectivity index, ratio of IC50 for human PBMC cells to IC50 for human HCT116 cells; format: toxicity; conditions: PBMC cells and HCT116 cells, read-out: Ratio IC50
# Procedure, shortened: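 Ratio of IC50s from the MTT assay: PBMC or LO2 cells versus HCT116. Cells seeded at 2000/well, attached overnight at 37 °C, treated 96 h, MTT 4 h, formazan dissolved in DMSO, A570.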
# Homo sapiens [19] = species on record: Homo sapiens; assay: Inhibition of PI3K in human HCT116 cells assessed as reduction in AKT phosphorylation at S473 residue at 0.02 to 0.5 uM after 16 hrs by Western blot analysis; format: cell-based; procedure, shortened: as §2
# Homo sapiens [20] = species on record: Homo sapiens; assay: Selectivity ratio, ratio of IC50 for recombinant human N-terminal FLAG-tagged mTOR (1362 to end amino acids) to IC50 for recombinant human PI3Kalpha
smiles,measurement,setting,value
COc1ncc(-c2cc(OCCCCCCC(=O)NO)c3ncnc(C)c3c2)cc1F,concentration at 0.5 h,[1],179 ng/mL
same,concentration at 0.5 h,[2],232 ng/mL
same,inhibition,Mus musculus,Active
same,Activity,HCT-116 [3],Dose-dependent effect
same,inhibition,Homo sapiens [4],Active
same,IC50,HCT-116 [5],150 nM
same,IC90,HCT-116 [5],48000 nM
same,IC50,THP-1,5400 nM
same,Drug uptake,[6],74.8 ng/g
same,inhibition in vivo at 200 mg/kg,HGC-27,45.9%
same,MTD,[7],> 100 mg/kg
same,Drug uptake,[8],72.7 ng/g
same,inhibition in vivo at 150 mg/kg,HCT-116 [9],45.8%
same,IC50,SW1990,900 nM
same,concentration at 0.5 h,[10],105 ng/g
COc1ccc(-c2cc(OCCN(C)c3ncc(C(=O)NO)cn3)c3ncnc(C)c3c2)cn1,Ratio IC50,Homo sapiens [11],> 5
same,Ratio IC50,Homo sapiens [12],> 27
same,Activity,HCT-116 [3],Dose-dependent effect
same,IC50,[13],17 nM
same,inhibition,Homo sapiens [14],Active
same,IC50,HCT-116 [5],7 nM
same,IC90,HCT-116 [5],2800 nM
same,IC50,THP-1,910 nM
same,inhibition,Homo sapiens [15],Active
same,IC50,[16],29 nM
same,Ratio IC50,Homo sapiens [17],> 5
same,MTD,[7],> 100 mg/kg
same,selectivity ratio,[18],8240
same,inhibition,Homo sapiens [19],Active
same,Ratio IC50,Homo sapiens [20],> 27
same,IC50,SW1990,230 nM
